Reference: ChEMBL document CHEMBL3797173, “Synthesis, anticancer activity, and SAR analyses of compounds containing the 5:7-fused 4,6,8-triaminoimidazo[4,5-e][1,3]diazepine ring system” (Bioorg Med Chem, 2016)
pIC50: −log10 of the molar value.

Legend:
MCF7 = assay: Anticancer activity against human MCF7 cells incubated for 72 hrs by WST1 assay; assay type: functional, cell-based; conditions: for pIC50: Homo sapiens, MCF7, 72 h, read-out: IC50
Summary of the method: (§1)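 Cells (0.5–1.7x10³ per well) seeded in RPMI + 10% FBS the day before dosing. Endpoint: WST-1 reagent added, 4 h further incubation at 37 °C, 5% CO₂, then absorbance read at 450–690 nm. IC50 derived from these readouts.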

MDA-MB-231 = assay: Anticancer activity against human MDA-MB-231 cells incubated for 72 hrs by WST1 assay; assay type: functional, cell-based; conditions: for IC50: mda-mb-231; for pIC50: Homo sapiens, MDA-MB-231, 72 h, read-out: IC50; summary of the method: as §1
[1] = Anticancer activity against human OVCAR3 cells incubated for 72 hrs by WST1 assay; assay type: functional, cell-based, OVCAR-3; conditions: for IC50: ovcar-3; for pIC50: Homo sapiens, OVCAR-3, 72 h, read-out: IC50; summary of the method: as §1
[2] = Anticancer activity against human H460 cells incubated for 72 hrs by WST1 assay; assay type: functional, cell-based, NCI-H460; conditions: for pIC50: Homo sapiens, NCI-H460, 72 h, read-out: IC50; summary of the method: as §1
[3] = Anticancer activity against human PC3 cells incubated for 72 hrs by WST1 assay; assay type: functional, cell-based, PC-3; conditions: for pIC50: Homo sapiens, PC-3, 72 h, read-out: IC50; summary of the method: as §1
A549 = assay: Anticancer activity against human A549 cells incubated for 72 hrs by WST1 assay; assay type: functional, cell-based; conditions: for pIC50: Homo sapiens, A549, 72 h, read-out: IC50; summary of the method: as §1

pIC50 (MCF7) | IC50 (MDA-MB-231) | pIC50 (A549) | pIC50 (MDA-MB-231) | IC50 (MCF7; mcf7) | IC50 (A549; a549) | Structure (SMILES) | IC50 [1] | pIC50 [2] | pIC50 [3] | pIC50 [1] | IC50 ([2]; nci-h460) | IC50 ([3]; pc-3)
< 4.00 | Not Active | 4.42 |  |  |  | CC/N=c1\nc(N)c2nc[nH]c2c(N)n1 | Not Active | 4.66 | < 4.00 |  |  | 
4.98 |  | 4.69 | 4.75 |  |  | Nc1n/c(=N\CCc2ccccc2)nc(N)c2c1ncn2Cc1ccccc1 |  | 4.44 | 4.88 | 4.50 |  | 
5.39 |  | 5.37 | 5.23 |  |  | CCCCCCCCCCCCCC/N=c1\nc(N)c2ncn(Cc3ccccc3)c2c(N)n1 |  | 5.17 | 5.38 | 5.26 |  | 
5.45 |  | 5.73 | 5.84 |  |  | CCCCCCCCCCCCCCCCCC/N=c1\nc(N)c2nc[nH]c2c(N)n1 |  | 5.76 | 5.58 | 5.51 |  | 
5.85 |  | 5.74 | 5.69 |  |  | CCCCCCCCCC/N=c1\nc(N)c2ncn(Cc3ccccc3)c2c(N)n1 |  | 5.49 | 5.29 | 5.40 |  | 
5.52 |  | 5.23 | 5.44 |  |  | CCCCCCCC/N=c1\nc(N)c2ncn(Cc3ccc(F)cc3)c2c(N)n1 |  | 5.33 | 5.42 | 5.37 |  | 
 | Not Active |  |  | Not Active | Not Active | CCCCCCCC/N=c1\nc(N)c2nc[nH]c2c(N)n1 | Not Active |  |  |  | Not Active | Not Active
5.34 |  | 5.42 | 5.32 |  |  | CCCCCCCC/N=c1\nc(N)c2ncn(Cc3ccccc3)c2c(N)n1 |  | 5.13 | 5.23 | 5.30 |  | 
5.06 |  | 4.82 | 4.78 |  |  | Nc1n/c(=N\CCCCc2ccccc2)nc(N)c2c1ncn2Cc1ccccc1 |  | 4.73 | < 4.12 | 4.43 |  | 
5.08 |  | 5.28 | 5.27 |  |  | CCCCCCCCCCCCCCCCCC/N=c1\nc(N)c2ncn(Cc3ccccc3)c2c(N)n1 |  | 5.27 | 5.26 | 5.31 |  | 
5.42 |  | 5.24 | 5.59 |  |  | CCCCCCCC/N=c1\nc(N)c2ncn(Cc3ccc(OC)cc3)c2c(N)n1 |  | 5.38 | 5.23 | 5.43 |  | 
